Consider 48 sequences from the EternaBench riboswitch data.

This data set relates to MS2 coat protein. The data set is described as follows: apparent Kd, MS2 coat protein; higher = weaker binding; RNA-MaP array; FMN 200 µM where present. The method in brief:
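The apparent Kd is reported as the median of filtered per-cluster binding-curve fits. To get these curves, designs transcribed by stalled E. coli RNA polymerase on Illumina sequencing-chip clusters were titrated with SNAP-549-labelled MS2 coat protein from 0.7 or 1.5 nM, doubling to 3 µM. Titrations were run without and then with constant ligand in 100 mM Tris-HCl pH 7.5, 80 mM KCl, 4 mM MgCl2, BSA, DTT, yeast tRNA and Tween-20, and green signal was normalised to red-channel RNA signal and control-cluster median Fmax.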

Setting [1] is: designed as: OFF switch for flavin mononucleotide, no ligand.
[2] abbreviates: ligand present: flavin mononucleotide, designed as: OFF switch for flavin mononucleotide.
[3] abbreviates: designed as: ON switch for flavin mononucleotide, no ligand.
The mark [4] stands for this setting: ligand present: flavin mononucleotide, designed as: ON switch for flavin mononucleotide.

In general, apparent Kd refers to the concentration giving half-maximal binding under the conditions of the assay. In the case of “GGAUAGGACAGAGGAUAUACGUGCUAGAGAUACUCGCAAAAUUUCCUCACAUGAGGAUCACCCAUGUAGAAGGCUGUCCUAUCG”, the “apparent Kd” value was 93 nM under setting [1] and 436 nM under setting [2].

Consider “CGAUGUUAUGCAGGAUAUCUCCCUUGAAUGCGGAGAGAAGGGCAUAGGGAGACAUACGCCUUAUUACAUGAGGAUCACCCAUGU”, for which the “apparent Kd” value by setting is: under setting [1], 8.42 nM; under setting [2], 7.86 nM.

In the case of “GGGUGACAUGAGGAUCACCCAUGUCAGGAUAUCUAGGGCAGAUGCUGGGAGCGUUCGCAGAGAAGGGACCAGAU”, the “apparent Kd” value reads like this: under setting [1], 52.3 nM; under setting [2], 46.1 nM.

Take “AACAGCUCGUCAGGAUAUACAAUACUGCUUCGGCAGUAUGAUAAGAUAACAUGAGGAUCACCCAUGUAGAAGGGACGAGCUGAA”: the “apparent Kd” value was 6.23 nM under setting [1] and 7.47 nM under setting [2].

On to “CAUGUUUGGCUGGUCGAGAAACACAUGAGGAUCACCCAUGUCAGAAGGCGACGUCAGCAAACCGUCGAGGAUAUGACAUCAAAA”, for which the “apparent Kd” value reads like this: under setting [1], 5.65 nM; under setting [2], 30.2 nM.

For the sequence “CUGAUGUGAGGAUAUCGGGCUACAGGACUGCUGCUAGCAAACGAGAAGGCACAUGAGGAUCACCCAUGUGAGAG”, the “apparent Kd” value is 18.1 nM under setting [1] and 25.4 nM under setting [2].

For the sequence “AACGCGUCAGGAUAUGCCAUAAAUUACCUAAUACAACCAUAGCAGAAGGGACAUGAGGAUCACCCAUGUAAAUA”, the “apparent Kd” value reads like this: under setting [1], 32.1 nM; under setting [2], 25.2 nM.

Consider “UGGUACAUGGGAGGAUAUCAUGUAGAGACAUGAGGAUCACCCAUGUCGAUGGAGACAUCGGAGAUUGAGAAGGCCCAUGUACCU”, for which the “apparent Kd” value by setting is: under setting [3], 152 nM; under setting [4], 23.1 nM.

“GCGUACAUAUCAGGAUAUCAUAUUAUUGUUUUACUCAGUGUAUACAUGAGGAUCACCCAUGUUCUUGAGAAGGGAUUACUACGC”: the “apparent Kd” value amounted to 15.2 nM under setting [1] and 14.7 nM under setting [2].

Consider “AUAGAAAGAUUAAUAUGAUUACAUGAGGAUCACCCAUGUAUAAAGGAUAUCGACGUCAAUGACGUCGAGAAGGUUAUACAUAAU”, for which the “apparent Kd” value was 24.2 nM under setting [1] and 84 nM under setting [2].

As for “UGUAGUUACGUAGGAUAUCCACGGGCACCCGUAGGAGAAGGACGCUGGACAUGAGGAUCACCCAUGUAUAGAUGGGUGCCUUUC”, the “apparent Kd” value was found to be 125 nM under setting [1] and 206 nM under setting [2].

Consider “UAAGAAGCACUCGGAACCGGACAAUGAGAAGGCCACGCACAUGAGGAUCACCCAUGUAAAGCUAUGGAGGAUAUCAUGAUGGAA”, for which the “apparent Kd” value under setting [3] amounted to 80.9 nM and the “apparent Kd” value under setting [4] amounted to 8.71 nM.

Take “UUAAAUCAUGUAGGAUAUGCAUGGCGAAGCUACGCAGAAGGACAUGAGGAUCACCCAUGUUAUAGCGUCCGAAUAAGGAUGCAA”: the “apparent Kd” value is 90.7 nM under setting [1] and 199 nM under setting [2].

In the case of “AAUUAAUUAAUACAUGAGGAUCACCCAUGUAAUUAUUAGAUCUAGGAUAUCAGCUCGUUUAGAGCUGAGAAGGAGAUCACAUGU”, the “apparent Kd” value was determined as 19.2 nM under setting [3] and 14.6 nM under setting [4].

“GGAUAGGACAGAGGAUAUACGGAUAGGAUCUACUAUCAAACAAGUCCUACAUGAGGAUCACCCAUGUAGAAGGCUGUCCUAUCG”: the “apparent Kd” value reads like this: under setting [1], 16.9 nM; under setting [2], 22.1 nM.

For the sequence “ACAUGCAUAGCGAUAUGAUCGAGAGAUCAUGUCGCUAAAUUUAGAAGGACAUGAGGAUCACCCAUGUAGGAUAUGGGAGCAUGA”, the “apparent Kd” value by setting is: under setting [3], 44.7 nM; under setting [4], 11.1 nM.

On to “GUUGUAUGAGGAUAUACAUGAGGAUCACCCAUGUGUGUUGUGAACGAUGUACGUUUAUGUAGAAGGCGUGCGGC”, for which the “apparent Kd” value by setting is: under setting [1], 17.8 nM; under setting [2], 21.5 nM.

Turning to “UUGGACGUCGUAGGAUAUGUAGGAUAUUCCUACAUGAGGAUCACCCAUGUUGACAUGAAAGAAGGACAGAAGGACGAUGUCCAU”, the “apparent Kd” value is 144 nM under setting [3] and 5.77 nM under setting [4].

Regarding “AUGCUUCACACAGGAUAUUACAUGAGGAUCACCCAUGUUGGGCGGUAGCUCGAAAGAGCUACCGGUAAGAAGGGUGUGAAGCAU”, the “apparent Kd” value is 30.4 nM under setting [1] and 59.2 nM under setting [2].

With “AUGUACCGGUGAGGAUAUUUUUAAUAGAGCUUUAUGAUAUACAUGAGGAUCACCCAUGUUACGUUAAAGAAGGCAUCGGAUUAA”, the “apparent Kd” value is, setting by setting: under setting [1], 21 nM; under setting [2], 15.9 nM.

As for “GUAGCAUACCGAGGAUAUUCAUAUAAUAAGUAAACAUGAGGAUCACCCAUGUAGCGAAAGCCUUGGGAGAAGGCGGAAUGCUAC”, the “apparent Kd” value came out at 346 nM under setting [3] and 52 nM under setting [4].

As for “AUUCAACAUGAGGAUCACCCAUGUGAGGAUAUCGUAUACUACUGUUGCAAUACUUAGACGAGAAGGCACACCGU”, the “apparent Kd” value was found to be 18.9 nM under setting [1] and 25.1 nM under setting [2].

With “UCAUUUCAGUUAGGAUAUUAAAACAUGACGAUACAUGAGGAUCACCCAUGUUAAGAAGGAACUAAUACAUAUAAUGCAAUGUUC”, the “apparent Kd” value under setting [1] worked out at 15.9 nM and the “apparent Kd” value under setting [2] was 13.2 nM.

Turning to “ACGCGAUGGGAGAAGGUACUUUAAGAAUUUUACACAUGAGGAUCACCCAUGUAAGGAUAUCCCAUCGUUAAAUAUUAUACAGCA”, the “apparent Kd” value is, setting by setting: under setting [1], 6.56 nM; under setting [2], 5.77 nM.

“UAUUAACACGAAGGAUAUGGUUACAUGAGGAUCACCCAUGUAUGUAUAUUGAUCCAGAUUUUUGACCAGAAGGUCGUGAGUAAA”: the “apparent Kd” value was 108 nM under setting [1] and 285 nM under setting [2].

“UGGUACAUGGGAGGAUAUCAUGUAGAUACAUGAGGAUCACCCAUGUCGAUGGAGACAUCGGAGAUUGAGAAGGCCCAUGUACCU”: the “apparent Kd” value is 778 nM under setting [3] and 32.9 nM under setting [4].

Take “ACUUGUAAGCAGAAGGCAGUCAUUAUAUUCAUCAUGUAGACAUGAGGAUCACCCAUGUAGAGUACUGAGGAUAUGCAUCGAUAG”: the “apparent Kd” value by setting is: under setting [1], 6.41 nM; under setting [2], 8.85 nM.

As to “CGCCGACAUGAGGAUCACCCAUGUCACAUCUGGUCAGGAUAUGGUGUGGUUUGGCUAUUGCCAGAAGGGACCUCAG”, the “apparent Kd” value under setting [3] turned out to be 101 nM and the “apparent Kd” value under setting [4] was found to be 102 nM.

For “UGGCUACAUGAGGAUCACCCAUGUCAGGAUAUGCCGUCGGCUUGCCUUCGUCGUUCGGGUAGAAGGGACUGCGG”, the “apparent Kd” value turned out to be 28.1 nM under setting [1] and 28.1 nM under setting [2].

In the case of “GGGUACAUCGGAGGAUAUCAUGUAGAUACAUGAGGAUCACCCAUGUCGAUGGAGACAUCGGAGAUUGAGAAGGCCGAUGUACCG”, the “apparent Kd” value under setting [3] worked out at 272 nM and the “apparent Kd” value under setting [4] came out at 10.1 nM.

Regarding “AAUAUGUUGCAGAAGGUUAUUUUUAUAACGUUCCUCUUGACAUGAGGAUCACCCAUGUAAUUGUUGAAGGAUAUGCAAUAUAUU”, the “apparent Kd” value under setting [1] came out at 6.69 nM and the “apparent Kd” value under setting [2] was found to be 6.18 nM.

“CCAGGCUGUGUGAGGAUAUGCUGGUCCUUGGAUCAGCAGAAGGCACAUGAGGAUCACCCAUGUGAAUAGCUUGG”: the “apparent Kd” value reads like this: under setting [1], 16.9 nM; under setting [2], 30 nM.

“GCCUUACAUGAGGAUCACCCAUGUGAGGAUAUUAACAGCUGCACUACUGAAGCGGCUGUAAGAAGGCACGUGGU”: the “apparent Kd” value reads like this: under setting [1], 30.5 nM; under setting [2], 37.8 nM.

Take “AAAAGUUAAGGAUAUACAGGGAGCCGCGGCGACUCGCCGCAACAUGAGGAUCACCCAUGUAGAAGGUAGCCAAA”: the “apparent Kd” value runs as follows: under setting [1], 27.6 nM; under setting [2], 62.8 nM.

On to “UAUAUGUCAGGAUAUCGAUUGGAAUGGAAUUUAGUUCUGGUUGAGAAGGGACAUGAGGAUCACCCAUGUUUUUC”, for which the “apparent Kd” value by setting is: under setting [1], 35.5 nM; under setting [2], 213 nM.

Consider “AGGAAACAUGAGGAUCACCCAUGUAAAGAUGGGCGAGGAUAUCGAAAGAAAAGAAAGAAACGAGAAGGCGCAAAAG”, for which the “apparent Kd” value was 305 nM under setting [3] and 72.1 nM under setting [4].

Consider “GUGUACAGAGGAUAUGCACGAGGAGUUACGAAAGUAACUUCACAUGAGGAUCACCCAUGUAGAAGGCUGUACAC”, for which the “apparent Kd” value is 14.4 nM under setting [1] and 17.8 nM under setting [2].

Turning to “CCUCAGAACAAGAAGGUGGGAGAAGAGUAUAACUAAGGAUAUUGAAAGGGAUGAACAUGAGGAUCACCCAUGUAAGGAAUCGUG”, the “apparent Kd” value worked out at 52.8 nM under setting [1] and 40.9 nM under setting [2].

Consider “UGUUAAAUUGAUCCUGCAAGUACAUGAGGAUCACCCAUGUGCUAGGAUAUCGCGCAGCUAAAGACCGAGAAGGAGCACAAUGUA”, for which the “apparent Kd” value came out at 39.2 nM under setting [1] and 97.7 nM under setting [2].

With “UUUACAUGAGGAUCACCCAUGUUAAAAUAAUUAAUUAUAAGUGAGGAUAUAUAAAUUAUAAAAUUGUAGAAGGCACUGGGUAUU”, the “apparent Kd” value was 22 nM under setting [3] and 23.4 nM under setting [4].

With “AAUUGCCUAGGAUAUACUUGGGCCCGCUCAUACUCCAAUGGACAUGAGGAUCACCCAUGUAGAAGGAGGACCCA”, the “apparent Kd” value runs as follows: under setting [1], 17.2 nM; under setting [2], 39.4 nM.

As to “AUAUAUGCUAACAUGAGGAUCACCCAUGUGUUAUACUUAAUAUAGGAUAUGUUUAUACUUUUUGGGCAGAAGGAUGGCAUAUAU”, the “apparent Kd” value runs as follows: under setting [3], 26.1 nM; under setting [4], 21.8 nM.

“GGCAGACAUGAGGAUCACCCAUGUCGGCCGUUAGGAGGAUAUCGGUGAUAUCUGUCUCGCCGAGAAGGUUUAAUUA”: the “apparent Kd” value reads like this: under setting [3], 11.5 nM; under setting [4], 12.1 nM.

With “AGUCGGAGCAGAGGAUAUUACAUGAGGAUCACCCAUGUAAAUGGAAUAAGCUGGAAACAGCAAUGUAAGAAGGCUGCUCCGACA”, the “apparent Kd” value by setting is: under setting [1], 67.4 nM; under setting [2], 540 nM.

For “GUAGCAACAUGAGGAUCACCCAUGUAGGAUAUCGCUAUUGUAAUCAUGUUACAUGAUUACAAUAGCGAGAAGGACGUGAGCUAC”, the “apparent Kd” value reads like this: under setting [1], 8.43 nM; under setting [2], 11.4 nM.

As to “CCGCAUGCUGUCAGGAUAUCGUAGAUAAUAAUAUGCGAGAAGGGACAUGAGGAUCACCCAUGUAAGAGGCGGCC”, the “apparent Kd” value was found to be 28.9 nM under setting [1] and 37.7 nM under setting [2].

Consider “GCGAUUAAGUAGAAGGUACGAUAUAUAUCAUUGUAAGGAUAUACUUACAUGAGGAUCACCCAUGUUAAAGGUUAUAAUAAUCGC”, for which the “apparent Kd” value came out at 94.6 nM under setting [3] and 28 nM under setting [4].

On to “UAUAUAUAGUAAGGAUAUGUAUAUAUAUUAUAAACAGAAGGUACUGACAUGAGGAUCACCCAUGUUUUAGUGUGGGCAUGUAGA”, for which the “apparent Kd” value reads like this: under setting [1], 75.1 nM; under setting [2], 96.1 nM.
